A selection: hits, their analogues and other compounds. The true share with any hit is near 3.7%.
NS3 helicase inh: blocks Hepatitis C virus NS3 helicase unwinding. AID 1800. 290,000 tested, 0.56% active. NS3 helicase DNA unwinding, Cy5 molecular beacon fluorescence. inhibition, % at 10.9 µM;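 active = inhibition above the mean of all tested compounds plus 3 SD, set per campaign, cut at about 35% in these data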;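 note: 0% = DMSO wells and 100% = thioflavine S control wells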
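Measured by: Cy5 fluorescence, 0 and 60 min reads / Assay system: NS3 helicase fragment of HCV / Control set: low DMSO, high thioflavine S at 110 µM / Times: 1 h reaction at 25 °C, ATP-initiated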
HCV core dimer: HCV core protein dimerization inhibition | TR-FRET GST/Flag-core106 dimerization, 1536-well | inhibition, % at 5 µM | 300,000 tested, 0.33% active | AID 1899;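 active = inhibition above the mean of all tested compounds plus 3 SD, set per screening campaign, cut at about 45% in these data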
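Assay system: GST-tagged and Flag-tagged HCV core protein residues 1-106 / Times: compound-protein-antibody incubation 4 h at 22.5 °C / Signal: time-resolved FRET, ex 340 nm, em 617 and 671 nm / Evaluation: % inhibition based on acceptor/donor emission ratio / Benchmarks: wells lacking GST-core106 and wells with excess unlabelled core106 / Repeats: singlicate, one well per compound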
TAAR1 antagonist: antagonists of human TAAR1 | Q96RJ0 | CHO RD-HGA16 TAAR1, Fluo-8 calcium fluorescence, antagonist | inhibition, % at 3 µM | 360,000 tested, 1.5% active | AID 624466;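 active = inhibition above a per-plate cutoff, the mean inhibition of test compounds on that plate plus 3 SD, cut at about 49% in these data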;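 note: 0% = DMSO plus EC80 beta-PEA response and 100% = DMSO alone without agonist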
Target sequence (Q96RJ0 whole entry, looked up): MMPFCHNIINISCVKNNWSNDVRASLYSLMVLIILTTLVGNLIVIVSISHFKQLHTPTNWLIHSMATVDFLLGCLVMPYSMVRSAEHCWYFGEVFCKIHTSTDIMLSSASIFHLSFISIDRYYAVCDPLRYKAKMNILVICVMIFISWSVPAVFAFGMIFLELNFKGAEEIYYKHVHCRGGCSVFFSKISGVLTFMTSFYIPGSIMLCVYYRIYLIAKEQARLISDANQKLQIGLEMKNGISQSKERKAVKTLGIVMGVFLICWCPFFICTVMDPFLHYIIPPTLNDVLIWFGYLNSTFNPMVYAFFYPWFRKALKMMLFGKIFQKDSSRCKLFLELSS
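Assay system: CHO-derived RD-HGA16 cells stably expressing human TAAR1 plus Gα16. Timing: 140 s kinetic read after compound, 140 s after agonist. Technique: kinetic Fluo-8 calcium fluorescence measurement. Measure: % inhibition of agonist calcium response.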
rCAG RNA binder: binds r(CAG) RNA repeats; r(CAG) RNA repeat, TO-PRO-1 dye displacement fluorescence; inhibition, % at 3 µM; 370,000 tested, 1.3% active;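 active = inhibition above the plate cutoff, the mean of all test compounds on that plate plus 3 SD, cut at about 35% in these data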;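 note: 0% = DMSO alone and 100% = 100 µM mitoxantrone as full dye displacement; higher means more dye released from RNA so lower well fluorescence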
TAAR1 agonist: human TAAR1 agonism | Q96RJ0 | CHO RD-HGA16 TAAR1, Fluo-8 calcium fluorescence; vehicle wells 0%, saturating PEA agonist 100% | activation, % at 3 µM | 360,000 tested, 0.99% active | AID 624467;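 active = activation above the mean activation of all test compounds in the run plus 3 SD, cut at about 38% in these data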
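System: CHO-derived RD-HGA16 cells with stable Gα16 and human TAAR1. Times: 17-24 h plating, Fluo-8 75 min 37 °C, 30 min RT. Measured by: calcium-sensitive Fluo-8 signal, excitation 470-495, emission 515-575 nm. Read-out basis: % activation relative to PEA EC100 response. Control set: DMSO and PEA EC100. Repeats: no replicates (n 1).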
Starred values were filed as active, the others as inactive.

Screening O=S(=O)(Nc1nc2ccccc2nc1NCCO)c1cccc(Cl)c1 returned NS3 helicase inh 10.7, HCV core dimer -7.9, TAAR1 antagonist 2.1, rCAG RNA binder 28.9 and TAAR1 agonist -0.7.
For CCNC(=S)NNC(=O)c1cnccn1 the results were rCAG RNA binder 1.2.
For COc1ccc(C(O)c2nc(-c3cc4ccccc4o3)cs2)cc1 (stereo not drawn) the results were TAAR1 antagonist 49.3*, rCAG RNA binder 3.9 and TAAR1 agonist 31.5.
For CCN=C1NC(CCc2ccccc2)C(C(=O)OC)=C(C)N1Cc1ccc(C(F)(F)F)cc1 (stereo not drawn) the results were TAAR1 antagonist -3.2, rCAG RNA binder 6.3 and TAAR1 agonist 7.8.
`Cc1ccccc1Cn1cc(NC(=O)c2noc3c2CC(C(C)(C)C)CC3)cn1` (stereo not drawn) gave NS3 helicase inh 5.5, HCV core dimer 4.8, TAAR1 antagonist 62.8*, rCAG RNA binder 0.4 and TAAR1 agonist 38.6*.
Screening C=CCN(c1ccccc1OC)S(=O)(=O)c1cccc(C(=O)OCC(=O)c2c(N)n(C)c(=O)n(C)c2=O)c1 returned TAAR1 antagonist 51.7*, rCAG RNA binder 9.6 and TAAR1 agonist 8.6.
For CC(=NO)C1CCC2C3CCC4=CC(=NO)CCC4(C)C3C(=O)CC12C (stereo not drawn) the results were TAAR1 antagonist 8.3, rCAG RNA binder -2.5 and TAAR1 agonist 3.3.
CCC(=O)N[C@H]1C[C@@H]2O[C@@H](CO)CC[C@@H]2O[C@@H]1CCc1ccc(-c2cccc(OC)c2)cc1 was read as rCAG RNA binder 4.6.
CCC(NC(=O)c1cc(COc2ccc(F)cc2Cl)on1)c1ccncc1 (stereo not drawn) was read as NS3 helicase inh -11.2, TAAR1 antagonist 24.3, rCAG RNA binder -4.4 and TAAR1 agonist 43.3*.
Screening COC1=C/C(=C/c2c(N)n3c(nc2=O)sc2cc(S(C)(=O)=O)ccc23)C=CC1=O returned NS3 helicase inh 12.8, HCV core dimer -11.2, TAAR1 antagonist 11.2, rCAG RNA binder 27.1 and TAAR1 agonist 6.4.
CC(C)(C)NC(=S)NNC(=O)[C@H]1C[C@@H]1c1ccccc1 was read as NS3 helicase inh -4.0, HCV core dimer 2.1, TAAR1 antagonist -3.1, rCAG RNA binder -2.5 and TAAR1 agonist 0.5.
For CC(=O)N1CCN(C(=O)CSc2nc3cccnc3n2C)CC1 the results were rCAG RNA binder 2.3.
COC(=O)CCCC1=CC2=CC(=O)C(C)(OC(=O)C3CCCC3)C(=O)C2=CO1 (stereo not drawn) was read as HCV core dimer 63.8*.
`Cc1ccc2c(c1)c1c3n2CCN(C(=O)C2CC2)C3CCC1` (stereo not drawn) gave NS3 helicase inh -0.5, HCV core dimer -8.3, TAAR1 antagonist -10.7, rCAG RNA binder 8.3 and TAAR1 agonist -1.0.
`CC1=C(C)CC(C(=O)NCc2ccccc2F)C(C(=O)O)C1` (stereo not drawn) gave NS3 helicase inh -5.2, HCV core dimer -1.8, TAAR1 antagonist 0.3, rCAG RNA binder 1.2 and TAAR1 agonist 4.1.
For O=C1N=c2ccccc2=C1c1sc(=S)n(NC(=O)c2cccc(O)c2)c1O the results were NS3 helicase inh 0.7, TAAR1 antagonist 50.8*, rCAG RNA binder 11.1 and TAAR1 agonist 18.0.
Screening CCOc1ccc(C(=O)Cc2cc(OC)c(OC)cc2[N+](=O)[O-])cc1 returned NS3 helicase inh -3.4, HCV core dimer -9.0, TAAR1 antagonist 63.3*, rCAG RNA binder -1.4 and TAAR1 agonist 42.2*.
`CCCC[C@H](C(=O)N(C)c1ccccc1)[C@@H](O)c1ccc2ccccc2c1` gave rCAG RNA binder 2.5.
O=C(CCc1ccccc1-c1ccccc1CCNC(=O)c1ccc(F)c(F)c1)NCc1ccccc1 was read as rCAG RNA binder -0.8.
COC(=O)C1CN(CCO)CCS(=O)(=O)N1Cc1cn(Cc2ccc(C)cc2)nn1 (stereo not drawn) was read as rCAG RNA binder 0.2.
O=C(/C=C/c1ccc(OC(F)F)cc1)Nc1cccc(S(=O)(=O)NC2=NCCCCC2)c1 was read as NS3 helicase inh -7.8, HCV core dimer 3.2, TAAR1 antagonist 61.9*, rCAG RNA binder 5.8 and TAAR1 agonist 12.0.
O=c1oc2ccccc2cc1-c1nc2c(s1)CCc1ccccc1-2 was read as NS3 helicase inh 15.1, HCV core dimer 38.6, TAAR1 antagonist -18.9, rCAG RNA binder 11.4 and TAAR1 agonist 1.2.
COc1cc(CNC2CCCC2)cc(Cl)c1OCc1ccc(F)cc1 was read as NS3 helicase inh -67.8, HCV core dimer -5.5, TAAR1 antagonist -2.1, rCAG RNA binder 3.9 and TAAR1 agonist 22.7.
COc1cccc(NC(=O)Nc2ccc3c(c2)N(C)C(=O)CS3)c1 was read as NS3 helicase inh -5.1, HCV core dimer 21.5, TAAR1 antagonist 68.6*, rCAG RNA binder 13.6 and TAAR1 agonist 22.8.
For Cc1ccc(SCCNC(=S)Nc2cc(C)cc(C)c2)cc1 the results were NS3 helicase inh -4.6, HCV core dimer 6.6, TAAR1 antagonist 65.0*, rCAG RNA binder -1.7 and TAAR1 agonist 10.7.
`COc1ccc(-c2cc(C(=O)N3CCN(c4ccccc4O)CC3)c3ccccc3n2)cc1` gave TAAR1 antagonist 62.4*, rCAG RNA binder 10.7 and TAAR1 agonist 19.5.
`O=C(COC(=O)c1cc2c(s1)CCC2)Nc1ccc(F)cc1` gave NS3 helicase inh 30.8, HCV core dimer 50.1*, TAAR1 antagonist -21.8, rCAG RNA binder 21.4 and TAAR1 agonist -1.7.
For Cc1cc(NS(=O)(=O)c2ccc(NC(=S)NC(=O)c3ccc(Cl)cc3Cl)cc2)no1 the results were NS3 helicase inh 15.3, HCV core dimer 24.7, TAAR1 antagonist -10.1, rCAG RNA binder 64.8* and TAAR1 agonist -1.8.
For COc1ccc(NC(=O)c2cc(=O)c3ccccc3o2)cc1Cl the results were NS3 helicase inh 15.0, HCV core dimer -5.1, TAAR1 antagonist -3.0, rCAG RNA binder 1.2 and TAAR1 agonist 1.9.
COc1ccc(-c2noc(C3CCCN(C(=O)Nc4cccc(C)c4)C3)n2)cc1 (stereo not drawn) was read as rCAG RNA binder 6.7.
`COc1ccc(C(=O)NC(=S)NNC(=O)Cc2cccs2)cc1` gave NS3 helicase inh 9.6, HCV core dimer -2.4, TAAR1 antagonist -1.5, rCAG RNA binder 9.3 and TAAR1 agonist 34.5.
`O=C(/C=C/c1ccc(Br)cc1)NC1CCCCCC1` gave NS3 helicase inh -7.3, HCV core dimer 102.0*, TAAR1 antagonist 20.4, rCAG RNA binder 2.2 and TAAR1 agonist 15.9.
`CC(C)(C)c1ccc(-c2nnc(SCC(=O)Nc3ccc4c(c3)OCCO4)n2-c2ccc(Cl)cc2)cc1` gave rCAG RNA binder 10.5.
Screening CNS(=O)(=O)c1cccc(C(=O)OC2CCOC2=O)c1 (stereo not drawn) returned NS3 helicase inh 15.2, HCV core dimer -19.1, TAAR1 antagonist -2.8, rCAG RNA binder 2.8 and TAAR1 agonist 5.2.
`CC(C)C(=O)N[C@H]1[C@H](O)CCC[C@]12C(=O)N(Cc1ccccc1)c1ccccc12` gave rCAG RNA binder 3.7.
